{"source": "ChEMBL document CHEMBL4428077", "about": "“Synthesis and Biological Evaluation of N-((1-(4-(Sulfonyl)piperazin-1-yl)cycloalkyl)methyl)benzamide Inhibitors of Glycine Transporter-1” (J Med Chem, 2016)", "key": {"[1]": {"test": "Drug level in Sprague-Dawley rat brain at 3 mg/kg, po qd for 5 days measured 2 hrs post last dose by LC-MS/MS analysis", "format": "ADME, organism-based", "details": "read-out: Drug uptake", "procedure,_shortened": "(§1)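 Drug-naive Sprague−Dawley rats (n = 5/group) were dosed orally once daily for 5 days in 5% Solutol plus 20% Captisol in 25 mM PBS, pH 2, and sacrificed 2 h after the last dose. Drug was measured in CSF, brain and plasma; mean ± SEM.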"}, "Rattus norvegicus [2]": {"tested_on": "Rattus norvegicus", "test": "In vivo inhibition of glycine transporter-1 in Sprague-Dawley rat assessed as CSF glycine level at 1 mg/kg, po qd for 5 days measured 2 hrs post last dose by LC-MS/MS analysis relative to control", "format": "functional", "set-up": "scale not given: the % may be the effect or the level left", "procedure,_shortened": "(§2)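 Drug-naive Sprague-Dawley rats, n = 5 per group, dosed orally once daily for 5 days with vehicle or 1.6, 4.8 or 16.1 μmol/kg. Vehicle was 5% Solutol / 20% Captisol in 25 mM PBS, pH 2. Killed 2 h or 48 h after the last dose. CSF glycine was expressed as % of vehicle control (vehicle 2 h post last dose), mean ± SEM. Two-way ANOVA with Tukey test.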"}, "[3]": {"test": "Drug level in Sprague-Dawley rat CSF at 3 mg/kg, po qd for 5 days measured 2 hrs post last dose by LC-MS/MS analysis", "format": "ADME, organism-based, Cerebrospinal fluid", "details": "read-out: Drug uptake", "procedure,_shortened": "as §1"}, "[4]": {"test": "Drug level in Sprague-Dawley rat plasma at 1 mg/kg, po qd for 5 days measured 2 hrs post last dose by LC-MS/MS analysis", "format": "ADME, organism-based", "procedure,_shortened": "as §1"}, "[5]": {"test": "Toxicity in Sprague-Dawley rat assessed as gross behavioral abnormality at 0.3 to 100 mg/kg, po", "format": "organism-based", "details": "in vivo", "procedure,_shortened": "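Drug-naive Sprague–Dawley rats (n = 5/group) received a single oral dose of 0.4–160.9 μmol/kg in 5% Solutol plus 20% Captisol in 25 mM PBS, pH 2, and were watched for gross behavioral abnormalities until sacrifice at 2 h.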"}, "Rattus norvegicus [6]": {"tested_on": "Rattus norvegicus", "test": "In vivo inhibition of glycine transporter-1 in Sprague-Dawley rat assessed as increase in CSF glycine level at 1 to 10 mg/kg, po qd for 5 days measured 48 hrs post last dose by LC-MS/MS analysis", "format": "functional, organism-based", "procedure,_shortened": "as §2"}, "Rattus norvegicus [7]": {"tested_on": "Rattus norvegicus", "test": "In vivo inhibition of glycine transporter-1 in Sprague-Dawley rat assessed as CSF glycine level at 100 mg/kg, po measured 2 hrs post dose by LC-MS/MS analysis relative to control", "format": "functional", "set-up": "scale not given: the % may be the effect or the level left", "procedure,_shortened": "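Drug-naive Sprague-Dawley rats, n = 5 per group, given acute oral doses of 0.4-160.9 μmol/kg (0.3-100 mg/kg). Vehicle was Solutol 5% in 20% Captisol / 25 mM PBS, pH 2. Killed 2 h post-dose. CSF glycine was quantified by LC-MS/MS with a deuterated-glycine standard and expressed as % vehicle control, mean ± SEM. Two-way ANOVA with Tukey test.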"}, "[8]": {"test": "Drug level in Sprague-Dawley rat CSF at 100 mg/kg, po measured 2 hrs post dose by LC-MS/MS analysis", "format": "ADME, organism-based, Cerebrospinal fluid", "details": "read-out: Drug uptake", "procedure,_shortened": "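Drug-naive Sprague−Dawley rats (n = 4−5/group) were dosed orally once in 5% Solutol plus 20% Captisol in 25 mM PBS, pH 2, and euthanized 2 h later by CO₂. CSF was drawn from the cisterna magna. Drug was measured in CSF, brain and plasma; data as mean ± SEM.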"}, "Rattus norvegicus [9]": {"tested_on": "Rattus norvegicus", "test": "In vivo inhibition of glycine transporter-1 in po dosed Sprague-Dawley rat assessed as increase in CSF glycine level measured 2 hrs post dose by LC-MS/MS analysis", "format": "functional", "procedure,_shortened": "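Drug-naive adult male Sprague-Dawley rats, n = 4-5 per group, given a single oral dose of 0.4, 1.5, 4.7 or 15.7 μmol/kg. Vehicle was 5% Solutol + 10% Captisol in 25 mM PBS, pH 2. At 2 h, rats were killed by CO₂. CSF (50-100 μL) was taken from the cisterna magna, and brain and plasma were also collected. Glycine was measured by LC-MS/MS against a deuterated-glycine internal standard. Results given as % vehicle control (vehicle 30 min post-dose), mean ± SEM. Two-way ANOVA with Tukey test.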"}, "[10]": {"test": "Drug level in cynomolgus monkey plasma at 10 mg/kg, po measured at 24 hrs post dose by LC-MS/MS analysis", "format": "ADME, organism-based, Macaca fascicularis"}, "[11]": {"test": "AUClast in cynomolgus monkey plasma at 1 mg/kg, iv or 5 mg/kg, po measured up to 12 or 24 hrs post dose by LC-MS/MS analysis", "format": "ADME, organism-based, Macaca fascicularis", "procedure,_shortened": "(§3)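 Single-dose PK in female cynomolgus monkeys, n = 3 per group: 1.5 μmol/kg IV in 5% DMSO/10% Solutol in saline, pH 6.5 (2 mL/kg), or 7.8 μmol/kg PO in 5% Solutol in 20% Captisol, 25 mM PBS, pH 2 (5 mL/kg). Plasma parameters reported as mean ± SD.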"}, "[12]": {"test": "Drug level in cynomolgus monkey plasma at 10 mg/kg, po measured at 0.5 hr post dose by LC-MS/MS analysis", "format": "ADME, organism-based, Macaca fascicularis", "procedure,_shortened": "(§4)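 Cynomolgus monkeys (n = 3/group) fitted with subcutaneous CSF ports were dosed orally at 0.4−15.7 μmol/kg in 5% Solutol plus 20% Captisol in 25 mM PBS, pH 2. CSF (about 0.30 mL) and blood were sampled predose and at 0.5, 1, 2, 3, 4, 8, 12 and 24 h. Quantitation limit 1.0 ng/mL; mean ± SD.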"}, "[13]": {"test": "Intrinsic clearance in rat", "format": "ADME"}, "Cytochrome P450 2D6": {"target": "Cytochrome P450 2D6 (Homo sapiens, UniProt P10635)", "sequence (P10635 whole entry)": "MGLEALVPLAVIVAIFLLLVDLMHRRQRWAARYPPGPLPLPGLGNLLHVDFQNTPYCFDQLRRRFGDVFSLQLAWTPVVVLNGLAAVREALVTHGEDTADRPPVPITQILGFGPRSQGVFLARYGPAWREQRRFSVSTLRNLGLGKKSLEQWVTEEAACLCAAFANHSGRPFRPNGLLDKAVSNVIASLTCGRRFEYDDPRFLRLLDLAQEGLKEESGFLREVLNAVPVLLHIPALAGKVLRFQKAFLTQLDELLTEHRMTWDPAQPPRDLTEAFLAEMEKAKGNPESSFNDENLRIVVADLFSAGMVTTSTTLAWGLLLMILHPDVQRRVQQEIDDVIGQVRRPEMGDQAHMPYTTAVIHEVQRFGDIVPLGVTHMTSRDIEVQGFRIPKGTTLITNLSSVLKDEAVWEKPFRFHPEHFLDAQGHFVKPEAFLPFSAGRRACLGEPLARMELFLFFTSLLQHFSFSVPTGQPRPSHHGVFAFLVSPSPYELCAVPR", "test": "Inhibition of CYP2D6 (unknown origin)", "format": "ADME"}, "[14]": {"test": "Drug level in cynomolgus monkey plasma at 10 mg/kg, po measured at 3 hrs post dose by LC-MS/MS analysis", "format": "ADME, organism-based, Macaca fascicularis"}, "[15]": {"test": "Protein binding in rat plasma", "format": "ADME, cell-free", "details": "read-out: PPB (converted)"}, "[16]": {"test": "Drug level in cynomolgus monkey CSF at 10 mg/kg, po measured at 0.5 hr post dose by LC-MS/MS analysis", "format": "ADME, organism-based, Macaca fascicularis, Cerebrospinal fluid", "details": "read-out: Drug uptake", "procedure,_shortened": "as §4"}, "[17]": {"test": "Apparent permeability from apical to basolateral side in human Caco2 cells", "format": "ADME, cell-based", "details": "Caco-2", "procedure,_shortened": "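Caco-2 monolayer permeability measured in both the A-to-B and B-to-A directions and reported as P_app (×10⁻⁶ cm/s).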"}, "[18]": {"test": "Drug level in cynomolgus monkey CSF at 10 mg/kg, po measured at 8 hrs post dose by LC-MS/MS analysis", "format": "ADME, organism-based, Macaca fascicularis, Cerebrospinal fluid", "details": "read-out: Drug uptake", "procedure,_shortened": "as §4"}, "[19]": {"test": "Cmax in cynomolgus monkey plasma at 5 mg/kg, po by LC-MS/MS analysis", "format": "ADME, organism-based, Macaca fascicularis", "set-up": "dose 5 mg/kg, route oral", "procedure,_shortened": "as §3"}, "Cytochrome P450 2C19": {"target": "Cytochrome P450 2C19 (Homo sapiens, UniProt P33261)", "sequence (P33261 whole entry)": "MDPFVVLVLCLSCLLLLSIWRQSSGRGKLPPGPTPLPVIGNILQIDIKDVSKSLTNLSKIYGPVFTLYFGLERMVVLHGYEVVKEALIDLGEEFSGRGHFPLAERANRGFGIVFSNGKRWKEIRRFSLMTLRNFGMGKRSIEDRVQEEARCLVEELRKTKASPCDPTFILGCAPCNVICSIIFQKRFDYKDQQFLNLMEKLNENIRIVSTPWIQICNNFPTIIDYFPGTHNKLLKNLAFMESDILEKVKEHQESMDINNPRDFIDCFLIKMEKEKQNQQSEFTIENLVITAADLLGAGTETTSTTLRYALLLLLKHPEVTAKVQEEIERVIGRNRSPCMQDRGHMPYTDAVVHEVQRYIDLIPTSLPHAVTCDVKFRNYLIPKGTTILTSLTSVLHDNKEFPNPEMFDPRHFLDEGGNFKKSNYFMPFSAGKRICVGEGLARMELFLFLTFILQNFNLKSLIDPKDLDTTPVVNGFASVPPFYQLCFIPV", "test": "Inhibition of CYP2C19 (unknown origin)", "format": "ADME"}, "Cytochrome P450 3A4": {"target": "Cytochrome P450 3A4 (Homo sapiens, UniProt P08684)", "sequence (P08684 whole entry)": "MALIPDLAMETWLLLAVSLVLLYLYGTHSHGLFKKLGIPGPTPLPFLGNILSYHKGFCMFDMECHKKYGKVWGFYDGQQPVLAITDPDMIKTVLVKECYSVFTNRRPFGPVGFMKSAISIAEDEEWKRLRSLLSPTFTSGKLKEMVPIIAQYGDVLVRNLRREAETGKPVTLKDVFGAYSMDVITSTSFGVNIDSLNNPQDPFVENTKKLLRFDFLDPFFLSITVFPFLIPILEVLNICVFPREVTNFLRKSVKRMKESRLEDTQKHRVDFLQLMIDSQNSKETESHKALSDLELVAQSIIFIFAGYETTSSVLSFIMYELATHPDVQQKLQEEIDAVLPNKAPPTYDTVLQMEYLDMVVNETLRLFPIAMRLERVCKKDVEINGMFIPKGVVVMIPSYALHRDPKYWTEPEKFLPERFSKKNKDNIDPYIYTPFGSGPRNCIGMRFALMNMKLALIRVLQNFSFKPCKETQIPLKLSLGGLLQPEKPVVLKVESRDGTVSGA", "test": "Inhibition of CYP3A4 (unknown origin)", "format": "ADME"}, "Cytochrome P450 2C9": {"target": "Cytochrome P450 2C9 (Homo sapiens, UniProt P11712)", "sequence (P11712 whole entry)": "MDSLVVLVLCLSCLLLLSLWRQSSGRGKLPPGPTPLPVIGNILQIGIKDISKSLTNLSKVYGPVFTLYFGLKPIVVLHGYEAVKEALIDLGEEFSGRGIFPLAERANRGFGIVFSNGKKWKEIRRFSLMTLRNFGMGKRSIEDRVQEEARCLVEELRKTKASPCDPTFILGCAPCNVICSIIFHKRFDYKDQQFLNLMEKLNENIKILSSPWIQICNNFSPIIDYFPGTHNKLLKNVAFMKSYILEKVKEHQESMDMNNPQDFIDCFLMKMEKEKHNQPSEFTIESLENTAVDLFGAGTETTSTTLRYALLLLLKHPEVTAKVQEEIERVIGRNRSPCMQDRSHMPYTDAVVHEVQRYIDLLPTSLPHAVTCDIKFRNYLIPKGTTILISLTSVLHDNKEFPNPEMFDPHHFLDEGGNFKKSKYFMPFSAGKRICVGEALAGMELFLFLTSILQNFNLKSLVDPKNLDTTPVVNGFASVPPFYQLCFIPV", "test": "Inhibition of CYP2C9 (unknown origin)", "format": "ADME"}, "[20]": {"test": "Intrinsic clearance in human", "format": "ADME"}, "[21]": {"test": "Apparent terminal half life in Sprague-Dawley rat plasma at 10 mg/kg, po or 2 mg/kg, iv administered as single dose by LC-MS/MS analysis", "format": "ADME, organism-based", "details": "read-out: betat1/2(app) (converted)", "procedure,_shortened": "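Single-dose PK in drug-naive adult male Sprague−Dawley rats, n = 3 per group: 3.1 μmol/kg IV in 5% DMSO/10% Solutol in saline (5 mL/kg), or 15.7 μmol/kg PO in 5% Solutol/10% Captisol in 25 mM PBS, pH adjusted to 2 with HCl. Plasma parameters reported as mean ± SD.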"}}, "note": "pIC50: −log10 of the molar value. The source made the active and inactive calls. The rule behind the calls is not given here."}
{"compound": "Cl.Cn1cc(S(=O)(=O)N2CCN(C3(CNC(=O)c4ccc(C(F)(F)F)cc4Cl)CCC(F)(F)CC3)CC2)nn1", "values": [{"measurement": "concentration at 2 h", "setting": "[1]", "result": 44.8, "unit": "nM"}, {"measurement": "Activity", "setting": "Rattus norvegicus [2]", "result": 188, "unit": "%"}, {"measurement": "concentration at 2 h", "setting": "[3]", "result": 1.1, "unit": "nM"}, {"measurement": "concentration at 2 h", "setting": "[4]", "result": 38.2, "unit": "nM"}, {"measurement": "Activity", "setting": "[5]", "result": "Non-Toxic"}, {"measurement": "inhibition", "setting": "Rattus norvegicus [6]", "result": "inactive"}, {"measurement": "Activity", "setting": "Rattus norvegicus [7]", "result": 329.1, "unit": "%"}, {"measurement": "concentration at 2 h", "setting": "[8]", "result": 7.6, "unit": "nM"}, {"measurement": "ED200", "setting": "Rattus norvegicus [9]", "result": "1.6 to 4.8", "unit": "µmol/kg"}]}
{"compound": "CC(NC(=O)c1ccc(C(F)(F)F)cc1Cl)C1(N2CCN(S(=O)(=O)c3cn(C)nn3)CC2)CCC(F)(F)CC1.Cl", "note": "(single isomer, unassigned; (+))", "values": [{"measurement": "concentration at 24 h", "setting": "[10]", "result": 10.3, "unit": "ng/mL"}, {"measurement": "AUC(0-t) at 24 h", "setting": "[11]", "result": 690, "unit": "ng·h/mL"}, {"measurement": "concentration at 0.5 h", "setting": "[12]", "result": 67.9, "unit": "ng/mL"}, {"measurement": "CL", "setting": "[13]", "result": 6, "unit": "microL/ml/min"}, {"measurement": "pIC50", "setting": "Cytochrome P450 2D6", "result": "< 5.14"}, {"measurement": "concentration at 3 h", "setting": "[14]", "result": 205, "unit": "ng/mL"}, {"measurement": "fraction unbound", "setting": "[15]", "result": 0.13}, {"measurement": "concentration at 0.5 h", "setting": "[16]", "result": 1.8, "unit": "ng/mL"}, {"measurement": "Papp A→B", "setting": "[17]", "result": 23.9, "unit": "×10⁻⁶ cm/s"}, {"measurement": "concentration at 8 h", "setting": "[18]", "result": 7.6, "unit": "ng/mL"}, {"measurement": "Cmax", "setting": "[19]", "result": 105, "unit": "ng/mL"}, {"measurement": "pIC50", "setting": "Cytochrome P450 2C19", "result": "< 5.14"}, {"measurement": "pIC50", "setting": "Cytochrome P450 3A4", "result": "< 5.14"}, {"measurement": "pIC50", "setting": "Cytochrome P450 2C9", "result": "< 5.14"}, {"measurement": "CL", "setting": "[20]", "result": 4, "unit": "microL/ml/min"}, {"measurement": "half-life", "setting": "[21]", "result": 4.33, "unit": "h"}]}
